Holding throughout (assay type): functional, cell-based
The subject of one test is L1210. In words: Cytostatic activity against mouse L1210 cells after 2 days by coulter ZI particle counting analysis. The settings on record: L1210, 48 h. In short, it runs like this:
(§1)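 Cells seeded in 96-well plates and grown with or without serial dilutions of compound, 2 days for L1210 and 3 days for CEM and HeLa. IC50 taken as concentration inhibiting cell proliferation by 50%.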

For the next test, the system named is HeLa. Briefly: Cytostatic activity against human HeLa cells after 3 days by coulter ZI particle counting analysis. The note with it: 72 h. In short, it runs like this:
as §1

The subject of another test is CCRF-CEM. Briefly: Cytostatic activity against human CEM cells after 3 days by coulter ZI particle counting analysis. The settings on record: 72 h. In short, it runs like this: as §1

As a reminder, the IC50 is the concentration needed to halve the response being measured.

Take `CCOP(=O)(CCCCn1cc(Cn2c(Cl)nc3c2c(=O)n(C)c(=O)n3C)nn1)OCC`: the IC50 with L1210, in the test with HeLa and with CCRF-CEM was over 200 µM each time.

As to `Nc1ncnc2c1ncn2Cc1cn(CCCCP(=O)(O)O)nn1`, the IC50 in the test on L1210, in the test on HeLa and in the test with CCRF-CEM was over 200 µM in each case.

For `CCOP(=O)(CCn1cc(Cn2cnc3cc(C)c(C)cc32)nn1)OCC`, the IC50 was at least 200 µM with L1210, over 200 µM in the test with HeLa and 23.4 µM in the test on CCRF-CEM.

Take `CCOP(=O)(OCC)C(O)CCn1cc(Cn2ccc(NC(C)=O)nc2=O)nn1` (centres undefined): the IC50 in the test on L1210, in the test with HeLa and in the test with CCRF-CEM was over 200 µM each time.

`CCOP(=O)(Cn1cc(Cn2cc(C(C)=O)c3ccccc32)nn1)OCC`: the concentration for half-maximal inhibition (IC50) with L1210 was 72 µM; in the test with HeLa, 11 µM; in the test on CCRF-CEM it was 2.78 µM.

With `CCOP(=O)(OCC)C(O)CCn1cc(Cn2cc(C)c(=O)[nH]c2=O)nn1` (centres undefined), the IC50 in the test on L1210, in the test with HeLa and in the test with CCRF-CEM was over 200 µM each time.

On to `CCOP(=O)(OCC)C(O)Cn1cc(Cn2c(=O)n(C(=O)c3ccccc3)c(=O)c3ccccc32)nn1` (centres undefined), for which the results for the IC50 in the test on L1210, in the test with HeLa and in the test on CCRF-CEM were over 200 µM, over 200 µM and at least 77 µM, respectively.

Consider `CCOP(=O)(Cn1cc(Cn2cnc3cc(C)c(C)cc32)nn1)OCC`, for which the half-maximal inhibitory concentration (IC50) in the test on L1210 is over 200 µM; in the test on HeLa it was 42 µM; with CCRF-CEM it was 97 µM.

Consider `CCOP(=O)(CCn1cc(Cn2cnc3c2c(=O)n(C)c(=O)n3C)nn1)OCC`, for which the IC50 with L1210, with HeLa and with CCRF-CEM was over 200 µM throughout.

Regarding `CCOP(=O)(CCn1cc(Cn2ccccc2=O)nn1)OCC`, the IC50 with L1210, with HeLa and in the test with CCRF-CEM was over 200 µM throughout.

As for `CCOP(=O)(CCn1cc(Cn2c(=O)c3c(ncn3C)n(C)c2=O)nn1)OCC`, the figures for the IC50 with L1210, with HeLa and with CCRF-CEM were over 200 µM, 159 µM and over 200 µM, respectively.

In the case of `CCOP(=O)(OCC)C(O)Cn1cc(Cn2c(Cl)nc3c2c(=O)n(C)c(=O)n3C)nn1` (centres undefined), the IC50 in the test on L1210, in the test with HeLa and with CCRF-CEM was over 200 µM throughout.

Consider `CCOP(=O)(CC(O)Cn1cc(Cn2c(=O)n(C(=O)c3ccccc3)c(=O)c3ccccc32)nn1)OCC` (centres undefined), for which the IC50 with L1210 was over 200 µM; with HeLa, over 200 µM; in the test on CCRF-CEM it was 72 µM.

As for `CCOP(=O)(CCCn1cc(Cn2c(=O)c3c(ncn3C)n(C)c2=O)nn1)OCC`, the half-maximal inhibitory concentration (IC50) in the test with L1210, in the test on HeLa and with CCRF-CEM was over 200 µM throughout.

With `O=C(c1ccccc1)n1c(=O)c2ccccc2n(Cc2cn(CCCP(=O)(O)O)nn2)c1=O`, the IC50 in the test on L1210, with HeLa and with CCRF-CEM was over 200 µM throughout.

As to `CCOP(=O)(CCCn1cc(Cn2cnc3c2c(=O)n(C)c(=O)n3C)nn1)OCC`, the IC50 with L1210, in the test on HeLa and in the test with CCRF-CEM was over 200 µM in each case.

Consider `CCOP(=O)(Cn1cc(Cn2c(=O)n(C(=O)c3ccccc3)c(=O)c3ccccc32)nn1)OCC`, for which the IC50 with L1210 is over 200 µM; in the test on HeLa, at least 89 µM; in the test with CCRF-CEM, at least 72 µM.

For the compound `CCOP(=O)(CCCCn1cc(Cn2ncc(=O)[nH]c2=O)nn1)OCC`, the IC50 in the test with L1210, with HeLa and in the test with CCRF-CEM was over 200 µM each time.

`Cc1cc2ncn(Cc3cn(CCCP(=O)(O)O)nn3)c2cc1C`: the concentration for half-maximal inhibition (IC50) in the test on L1210, with HeLa and with CCRF-CEM was over 200 µM each time.

With `CCOP(=O)(CC(O)Cn1cc(Cn2cc(C(C)=O)c3ccccc32)nn1)OCC` (centres undefined), the results for the IC50 in the test on L1210, in the test on HeLa and in the test on CCRF-CEM were over 200 µM, 97 µM and 43 µM, respectively.

With `CCOP(=O)(CCCCn1cc(Cn2ccc(NC(C)=O)nc2=O)nn1)OCC`, the half-inhibitory concentration (IC50) with L1210, in the test on HeLa and with CCRF-CEM was over 200 µM each time.

Take `CCOP(=O)(CCCCn1cc(Cn2c(=O)c3c(ncn3C)n(C)c2=O)nn1)OCC`: the IC50 with L1210, with HeLa and with CCRF-CEM was over 200 µM each time.

Consider `CCOP(=O)(OCC)C(O)Cn1cc(Cn2c(=O)c3c(ncn3C)n(C)c2=O)nn1` (centres undefined), for which the IC50 in the test with L1210, with HeLa and in the test on CCRF-CEM was over 200 µM throughout.

For `CCOP(=O)(CCCCn1cc(Cn2cnc3cc(C)c(C)cc32)nn1)OCC`, the IC50 was over 200 µM with L1210, 172 µM with HeLa and 24.7 µM in the test with CCRF-CEM.

On to `CCOP(=O)(OCC)C(O)CCn1cc(Cn2cnc3cc(C)c(C)cc32)nn1` (centres undefined), for which the IC50 in the test with L1210 is over 200 µM; in the test with HeLa, over 200 µM; in the test on CCRF-CEM, 163 µM.

For the compound `CCOP(=O)(CCCCn1cc(Cn2cnc3c(N)ncnc32)nn1)OCC`, the IC50 in the test with L1210, in the test on HeLa and with CCRF-CEM was over 200 µM each time.

For the compound `CCOP(=O)(CCn1cc(Cn2c(Cl)nc3c2c(=O)n(C)c(=O)n3C)nn1)OCC`, the values for the IC50 in the test on L1210, in the test with HeLa and in the test on CCRF-CEM were over 200 µM, 200 µM and over 200 µM, respectively.

Turning to `CCOP(=O)(OCC)C(O)CCn1cc(Cn2ncc(=O)[nH]c2=O)nn1` (centres undefined), the concentration for half-maximal inhibition (IC50) in the test on L1210, in the test with HeLa and in the test with CCRF-CEM was over 200 µM in each case.

As for `CCOP(=O)(Cn1cc(Cn2cnc3c2c(=O)n(C)c(=O)n3C)nn1)OCC`, the IC50 in the test on L1210, with HeLa and in the test on CCRF-CEM was over 200 µM in each case.

For `Cc1cn(Cc2cn(CCCCP(=O)(O)O)nn2)c(=O)[nH]c1=O`, the 50% inhibitory concentration (IC50) in the test on L1210, with HeLa and in the test with CCRF-CEM was over 200 µM throughout.

For the compound `CCOP(=O)(CC(O)Cn1cc(Cn2cnc3cc(C)c(C)cc32)nn1)OCC` (centres undefined), the results for the concentration for half-maximal inhibition (IC50) with L1210, with HeLa and in the test with CCRF-CEM were over 200 µM, at least 150 µM and 78 µM, respectively.

On to `CCOP(=O)(CCCCn1cc(Cn2cc(C(C)=O)c3ccccc32)nn1)OCC`, for which the IC50 in the test on L1210 was 200 µM; in the test with HeLa it was over 200 µM; with CCRF-CEM it was 12 µM.

`CCOP(=O)(Cn1cc(Cn2ncc(=O)[nH]c2=O)nn1)OCC`: the concentration for half-maximal inhibition (IC50) with L1210, in the test with HeLa and with CCRF-CEM was over 200 µM in each case.

For `CCOP(=O)(CCCn1cc(Cn2cnc3cc(C)c(C)cc32)nn1)OCC`, the IC50 in the test with L1210 amounted to 189 µM; with HeLa, 101 µM; in the test on CCRF-CEM it was 14 µM.

As for `CCOP(=O)(CC(O)Cn1cc(Cn2c(Cl)nc3c2c(=O)n(C)c(=O)n3C)nn1)OCC` (centres undefined), the concentration for half-maximal inhibition (IC50) with L1210, in the test with HeLa and in the test on CCRF-CEM was over 200 µM in each case.

With `CCOP(=O)(OCC)C(O)CCn1cc(Cn2ccccc2=O)nn1` (centres undefined), the IC50 with L1210, in the test on HeLa and in the test with CCRF-CEM was over 200 µM in each case.

Take `CCOP(=O)(OCC)C(O)Cn1cc(Cn2ccccc2=O)nn1` (centres undefined): the IC50 in the test with L1210, in the test on HeLa and in the test on CCRF-CEM was over 200 µM throughout.

As for `CCOP(=O)(Cn1cc(Cn2c(Cl)nc3c2c(=O)n(C)c(=O)n3C)nn1)OCC`, the IC50 with L1210, with HeLa and with CCRF-CEM was over 200 µM in each case.

`CCOP(=O)(OCC)C(O)CCn1cc(Cn2c(Cl)nc3c2c(=O)n(C)c(=O)n3C)nn1` (centres undefined): the IC50 in the test on L1210, with HeLa and in the test on CCRF-CEM was over 200 µM in each case.

For `CCOP(=O)(CCCn1cc(Cn2c(Cl)nc3c2c(=O)n(C)c(=O)n3C)nn1)OCC`, the IC50 in the test with L1210, with HeLa and with CCRF-CEM was over 200 µM in each case.

Consider `CCOP(=O)(OCC)C(O)Cn1cc(Cn2ncc(=O)[nH]c2=O)nn1` (centres undefined), for which the concentration for half-maximal inhibition (IC50) in the test with L1210, with HeLa and in the test on CCRF-CEM was over 200 µM each time.

Regarding `O=c1ccn(Cc2cn(CCCCP(=O)(O)O)nn2)c(=O)[nH]1`, the IC50 in the test on L1210, in the test with HeLa and in the test with CCRF-CEM was over 200 µM each time.

Regarding `O=C(c1ccccc1)n1c(=O)ccn(Cc2cn(CCCP(=O)(O)O)nn2)c1=O`, the IC50 with L1210, in the test with HeLa and with CCRF-CEM was over 200 µM throughout.

On to `CCOP(=O)(CCn1cc(Cn2cc(C(C)=O)c3ccccc32)nn1)OCC`, for which the 50% inhibitory concentration (IC50) worked out at 197 µM with L1210, 18 µM with HeLa and 11.4 µM in the test with CCRF-CEM.

Take `CCOP(=O)(CCCCn1cc(Cn2ccccc2=O)nn1)OCC`: the IC50 in the test on L1210, with HeLa and with CCRF-CEM was over 200 µM throughout.

As for `CCOP(=O)(CC(O)Cn1cc(Cn2ccccc2=O)nn1)OCC` (centres undefined), the IC50 with L1210, with HeLa and with CCRF-CEM was over 200 µM throughout.

On to `CCOP(=O)(OCC)C(O)CCn1cc(Cn2c(=O)n(C(=O)c3ccccc3)c(=O)c3ccccc32)nn1` (centres undefined), for which the results for the IC50 with L1210, in the test on HeLa and with CCRF-CEM were over 200 µM, over 200 µM and 70 µM, respectively.

As for `Cn1c(=O)c2c(ncn2Cc2cn(CC(O)P(=O)(O)O)nn2)n(C)c1=O` (centres undefined), the IC50 in the test on L1210, in the test with HeLa and with CCRF-CEM was over 200 µM in each case.

Take `CCOP(=O)(CCCn1cc(Cn2cc(C(C)=O)c3ccccc32)nn1)OCC`: the IC50 stood at 164 µM with L1210, 19 µM in the test with HeLa and 4.54 µM with CCRF-CEM.

In the case of `CCOP(=O)(Cn1cc(Cn2c(=O)c3c(ncn3C)n(C)c2=O)nn1)OCC`, the IC50 in the test with L1210 is over 200 µM; in the test on HeLa, at least 149 µM; in the test on CCRF-CEM, over 200 µM.

Take `CCOP(=O)(OCC)C(O)CCn1cc(Cn2c(=O)c3c(ncn3C)n(C)c2=O)nn1` (centres undefined): the IC50 in the test with L1210, in the test with HeLa and in the test with CCRF-CEM was over 200 µM in each case.

As for `CCOP(=O)(CC(O)Cn1cc(Cn2cnc3c2c(=O)n(C)c(=O)n3C)nn1)OCC` (centres undefined), the concentration for half-maximal inhibition (IC50) in the test with L1210, in the test with HeLa and in the test with CCRF-CEM was over 200 µM each time.

On to `CCOP(=O)(CC(O)Cn1cc(Cn2c(=O)c3c(ncn3C)n(C)c2=O)nn1)OCC` (centres undefined), for which the IC50 in the test with L1210, with HeLa and in the test on CCRF-CEM was over 200 µM each time.
